According to article PMC10973196 (Saudi Pharmaceutical Journal : SPJ, 2024):
Values after ≈ are worked out from the molar mass of the structure shown.

What was measured:
[1] = target: SARS-CoV-2 main protease (Mpro) (Severe acute respiratory syndrome coronavirus 2, UniProt P0DTD1); test: biochemical
[2] = Cell viability; type: cell-based; details: human, normal HUVEC cells
Method in brief: (§1)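 Cells were seeded in 96-well plates, grown for 24 h, then exposed to test compounds at various concentrations for 48 h. MTT solution (5 mg/mL) was added for 2–4 h at 37 °C, and formazan absorbance was read at 570 nm. Viability was expressed as treated/untreated absorbance ×100, and IC50 was fitted from viability dose-response curves.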

[3] = system: lung cancer cell (A549); test: Cell viability; type: cell-based; details: Homo sapiens, A549, 48 h, read-out: IC50, cytotoxic activity
Method in brief: as §1

Q: Which IC50 [1] does the source give for `C[C@@H]1O[C@@H](Oc2cc3c(=O)oc4c(O)c(O)cc5c(=O)oc(c2O)c3c45)[C@H](O)[C@H](O)[C@H]1O` [Compound 10, ellagic acid-2-O-α-L-rhamnopyranoside (eschweilenol C)] here?
A: The IC50 was 22.3 µM.

Q: And the IC50 at 48 h [2]?
A: The IC50 at 48 h was > 100 µg/mL.

Q: What about the IC50 [3] of the same molecule?
A: Its IC50 is > 100 µg/mL.

Q: For `O=c1cc(-c2ccc(O)cc2)oc2cc(O)c([C@@H]3O[C@H](CO)[C@@H](O)[C@H](O)[C@H]3O)c(O)c12` [Compound 14, apigenin-6-C-β-D-glucoside (isovitexin)], which IC50 [1] is on record?
A: The IC50 was 21.7 µM.

Q: What about the IC50 at 48 h [2] of the same molecule?
A: The IC50 at 48 h was > 100 µg/mL.

Q: What about the IC50 [3] of the same molecule?
A: Its IC50 is > 100 µg/mL.

Q: Which results are given for `COc1cccc2c1C(=O)c1c(O)c3c(c(O)c1C2=O)C[C@@](O)(C(=O)CO)C[C@@H]3O[C@H]1C[C@H](N)[C@H](O)[C@H](C)O1` [Doxorubicin, reference compound]?
A: IC50 at 48 h [2]: 2.5 ± 0.1 µg/mL (≈ 4.6 µM); IC50 [3]: 1.45 ± 0.05 µg/mL (≈ 2.67 µM)
